According to publication PMC9217999 (Targeted Oncology, 2022):
“Also recorded” adds a separate entry of the source.

Assay: Safety and tolerability in iMATRIX-cobi Phase I/II study
Type: in vivo, human
How it was run: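 Patients aged 6 months to <30 years with relapsed/refractory solid tumors with MAPK pathway involvement. Oral test compound (20-mg tablet or suspension, with/without food) on Days 1–21 of 28-day cycles. Cumulative weekly weight-based dose rounded to 20 mg, capped at 60 mg/day. Rolling 6 escalation in cohorts of 3–6. Eye exams including OCT at baseline, cycle 1 Days 8/15, and each later cycle Day 1. All dosed patients evaluated.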

[1] = Dose escalation suspension (n = 26)
[2] = Dose escalation tablet (n = 18)

O=C(c1ccc(F)c(F)c1Nc1ccc(I)cc1F)N1CC(O)([C@@H]2CCCCN2)C1 [cobimetinib]
DLTs (events) (0.6 mg/kg suspension): grade 1 chorioretinopathy
DLTs (events) (1.0 mg/kg tablet): grade 3 headache; also recorded: grade 2 retinal detachment
DLTs (events) (1.33 mg/kg suspension): grade 4 chorioretinopathy; also recorded: grade 1 serous retinal detachment
Any treatment-related AE, G1 [1]: 6 (23) n (%)
Any treatment-related AE, G2 [1]: 12 (46) n (%)
Any treatment-related AE, G3 [1]: 4 (15) n (%)
Any treatment-related AE, G4 [1]: 1 (4) n (%)
Treatment-related AE: ALT increased, G1 [1]: 1 (4) n (%)
Treatment-related AE: ALT increased, G2 [1]: 0 n (%)
Treatment-related AE: ALT increased, G3 [1]: 1 (4) n (%)
Treatment-related AE: ALT increased, G4 [1]: 0 n (%)
Treatment-related AE: AST increased, G1 [1]: 1 (4) n (%)
Treatment-related AE: AST increased, G2 [1]: 0 n (%)
Treatment-related AE: AST increased, G3 [1]: 1 (4) n (%)
Treatment-related AE: AST increased, G4 [1]: 0 n (%)
Treatment-related AE: Abdominal pain, G1 [1]: 2 (8) n (%)
Treatment-related AE: Abdominal pain, G2 [1]: 2 (8) n (%)
Treatment-related AE: Abdominal pain, G3 [1]: 0 n (%)
Treatment-related AE: Abdominal pain, G4 [1]: 0 n (%)
Treatment-related AE: Anemia, G1 [1]: 1 (4) n (%)
Treatment-related AE: Anemia, G2 [1]: 0 n (%)
Treatment-related AE: Anemia, G3 [1]: 0 n (%)
Treatment-related AE: Anemia, G4 [1]: 0 n (%)
Treatment-related AE: Asthenia, G1 [1]: 0 n (%)
Treatment-related AE: Asthenia, G2 [1]: 0 n (%)
Treatment-related AE: Asthenia, G3 [1]: 0 n (%)
Treatment-related AE: Asthenia, G4 [1]: 0 n (%)
Treatment-related AE: Blood CPK increased, G1 [1]: 2 (8) n (%)
Treatment-related AE: Blood CPK increased, G2 [1]: 1 (4) n (%)
Treatment-related AE: Blood CPK increased, G3 [1]: 1 (4) n (%)
Treatment-related AE: Blood CPK increased, G4 [1]: 0 n (%)
Treatment-related AE: Chorioretinopathy, G1 [1]: 1 (4) n (%)
Treatment-related AE: Chorioretinopathy, G2 [1]: 0 n (%)
Treatment-related AE: Chorioretinopathy, G3 [1]: 0 n (%)
Treatment-related AE: Chorioretinopathy, G4 [1]: 1 (4) n (%)
Treatment-related AE: Constipation, G1 [1]: 1 (4) n (%)
Treatment-related AE: Constipation, G2 [1]: 0 n (%)
Treatment-related AE: Constipation, G3 [1]: 0 n (%)
Treatment-related AE: Constipation, G4 [1]: 0 n (%)
Treatment-related AE: Decreased appetite, G1 [1]: 2 (8) n (%)
Treatment-related AE: Decreased appetite, G2 [1]: 0 n (%)
Treatment-related AE: Decreased appetite, G3 [1]: 0 n (%)
Treatment-related AE: Decreased appetite, G4 [1]: 0 n (%)
Treatment-related AE: Dermatitis acneiform, G1 [1]: 4 (15) n (%)
Treatment-related AE: Dermatitis acneiform, G2 [1]: 1 (4) n (%)
Treatment-related AE: Dermatitis acneiform, G3 [1]: 1 (4) n (%)
Treatment-related AE: Dermatitis acneiform, G4 [1]: 0 n (%)
Treatment-related AE: Diarrhea, G1 [1]: 2 (8) n (%)
Treatment-related AE: Diarrhea, G2 [1]: 7 (27) n (%)
Treatment-related AE: Diarrhea, G3 [1]: 0 n (%)
Treatment-related AE: Diarrhea, G4 [1]: 0 n (%)
Treatment-related AE: Dry skin, G1 [1]: 4 (15) n (%)
Treatment-related AE: Dry skin, G2 [1]: 0 n (%)
Treatment-related AE: Dry skin, G3 [1]: 1 (4) n (%)
Treatment-related AE: Dry skin, G4 [1]: 0 n (%)
Treatment-related AE: Encephalopathy, G1 [1]: 0 n (%)
Treatment-related AE: Encephalopathy, G2 [1]: 0 n (%)
Treatment-related AE: Encephalopathy, G3 [1]: 0 n (%)
Treatment-related AE: Encephalopathy, G4 [1]: 0 n (%)
Treatment-related AE: Erythema, G1 [1]: 2 (8) n (%)
Treatment-related AE: Erythema, G2 [1]: 0 n (%)
Treatment-related AE: Erythema, G3 [1]: 0 n (%)
Treatment-related AE: Erythema, G4 [1]: 0 n (%)
Treatment-related AE: Fatigue, G1 [1]: 6 (23) n (%)
Treatment-related AE: Fatigue, G2 [1]: 0 n (%)
Treatment-related AE: Fatigue, G3 [1]: 0 n (%)
Treatment-related AE: Fatigue, G4 [1]: 0 n (%)
Treatment-related AE: Headache, G1 [1]: 3 (12) n (%)
Treatment-related AE: Headache, G2 [1]: 2 (8) n (%)
Treatment-related AE: Headache, G3 [1]: 0 n (%)
Treatment-related AE: Headache, G4 [1]: 0 n (%)
Treatment-related AE: Nausea, G1 [1]: 4 (15) n (%)
Treatment-related AE: Nausea, G2 [1]: 0 n (%)
Treatment-related AE: Nausea, G3 [1]: 0 n (%)
Treatment-related AE: Nausea, G4 [1]: 0 n (%)
Treatment-related AE: Paronychia, G1 [1]: 2 (8) n (%)
Treatment-related AE: Paronychia, G2 [1]: 1 (4) n (%)
Treatment-related AE: Paronychia, G3 [1]: 1 (4) n (%)
Treatment-related AE: Paronychia, G4 [1]: 0 n (%)
Treatment-related AE: Rash, G1 [1]: 2 (8) n (%)
Treatment-related AE: Rash, G2 [1]: 0 n (%)
Treatment-related AE: Rash, G3 [1]: 0 n (%)
Treatment-related AE: Rash, G4 [1]: 0 n (%)
Treatment-related AE: Transaminases increased, G1 [1]: 0 n (%)
Treatment-related AE: Transaminases increased, G2 [1]: 0 n (%)
Treatment-related AE: Transaminases increased, G3 [1]: 1 (4) n (%)
Treatment-related AE: Transaminases increased, G4 [1]: 0 n (%)
Treatment-related AE: Vomiting, G1 [1]: 2 (8) n (%)
Treatment-related AE: Vomiting, G2 [1]: 0 n (%)
Treatment-related AE: Vomiting, G3 [1]: 0 n (%)
Treatment-related AE: Vomiting, G4 [1]: 0 n (%)
Treatment-related AE: Weight increased, G1 [1]: 0 n (%)
Treatment-related AE: Weight increased, G2 [1]: 0 n (%)
Treatment-related AE: Weight increased, G3 [1]: 0 n (%)
Treatment-related AE: Weight increased, G4 [1]: 0 n (%)
Any treatment-related AE, G1 [2]: 7 (39) n (%)
Any treatment-related AE, G2 [2]: 5 (28) n (%)
Any treatment-related AE, G3 [2]: 4 (22) n (%)
Any treatment-related AE, G4 [2]: 0 n (%)
Treatment-related AE: ALT increased, G1 [2]: 1 (6) n (%)
Treatment-related AE: ALT increased, G2 [2]: 0 n (%)
Treatment-related AE: ALT increased, G3 [2]: 0 n (%)
Treatment-related AE: ALT increased, G4 [2]: 0 n (%)
Treatment-related AE: AST increased, G1 [2]: 1 (6) n (%)
Treatment-related AE: AST increased, G2 [2]: 0 n (%)
Treatment-related AE: AST increased, G3 [2]: 0 n (%)
Treatment-related AE: AST increased, G4 [2]: 0 n (%)
Treatment-related AE: Abdominal pain, G1 [2]: 4 (22) n (%)
Treatment-related AE: Abdominal pain, G2 [2]: 0 n (%)
Treatment-related AE: Abdominal pain, G3 [2]: 0 n (%)
Treatment-related AE: Abdominal pain, G4 [2]: 0 n (%)
Treatment-related AE: Anemia, G1 [2]: 1 (6) n (%)
Treatment-related AE: Anemia, G2 [2]: 0 n (%)
Treatment-related AE: Anemia, G3 [2]: 0 n (%)
Treatment-related AE: Anemia, G4 [2]: 0 n (%)
Treatment-related AE: Asthenia, G1 [2]: 0 n (%)
Treatment-related AE: Asthenia, G2 [2]: 0 n (%)
Treatment-related AE: Asthenia, G3 [2]: 0 n (%)
Treatment-related AE: Asthenia, G4 [2]: 0 n (%)
Treatment-related AE: Blood CPK increased, G1 [2]: 0 n (%)
Treatment-related AE: Blood CPK increased, G2 [2]: 1 (6) n (%)
Treatment-related AE: Blood CPK increased, G3 [2]: 0 n (%)
Treatment-related AE: Blood CPK increased, G4 [2]: 0 n (%)
Treatment-related AE: Chorioretinopathy, G1 [2]: 0 n (%)
Treatment-related AE: Chorioretinopathy, G2 [2]: 0 n (%)
Treatment-related AE: Chorioretinopathy, G3 [2]: 0 n (%)
Treatment-related AE: Chorioretinopathy, G4 [2]: 0 n (%)
Treatment-related AE: Constipation, G1 [2]: 3 (17) n (%)
Treatment-related AE: Constipation, G2 [2]: 0 n (%)
Treatment-related AE: Constipation, G3 [2]: 0 n (%)
Treatment-related AE: Constipation, G4 [2]: 0 n (%)
Treatment-related AE: Decreased appetite, G1 [2]: 2 (11) n (%)
Treatment-related AE: Decreased appetite, G2 [2]: 0 n (%)
Treatment-related AE: Decreased appetite, G3 [2]: 1 (6) n (%)
Treatment-related AE: Decreased appetite, G4 [2]: 0 n (%)
Treatment-related AE: Dermatitis acneiform, G1 [2]: 0 n (%)
Treatment-related AE: Dermatitis acneiform, G2 [2]: 0 n (%)
Treatment-related AE: Dermatitis acneiform, G3 [2]: 0 n (%)
Treatment-related AE: Dermatitis acneiform, G4 [2]: 0 n (%)
Treatment-related AE: Diarrhea, G1 [2]: 8 (44) n (%)
Treatment-related AE: Diarrhea, G2 [2]: 1 (6) n (%)
Treatment-related AE: Diarrhea, G3 [2]: 0 n (%)
Treatment-related AE: Diarrhea, G4 [2]: 0 n (%)
Treatment-related AE: Dry skin, G1 [2]: 2 (11) n (%)
Treatment-related AE: Dry skin, G2 [2]: 2 (11) n (%)
Treatment-related AE: Dry skin, G3 [2]: 0 n (%)
Treatment-related AE: Dry skin, G4 [2]: 0 n (%)
Treatment-related AE: Encephalopathy, G1 [2]: 0 n (%)
Treatment-related AE: Encephalopathy, G2 [2]: 0 n (%)
